# According to publication PMC3895945 (Nuclear medicine and biology, 2013):
# Key:
# [1] = system: 9L tumors; experiment: Dynamic small animal PET imaging in rats bearing 9L tumors; assay type: in vivo, Fisher rats; details: for maximum tumor-to-muscle ratio: PET region-of-interest analysis; for maximum tumor-to-muscle ratio / time to maximum tumor uptake: 9L tumors; for time to maximum tumor uptake / tumor uptake kinetics and retention: PET time-activity curves; for tumor uptake kinetics and retention: result in words
# [2] = system: 9L glioma cells; experiment: In vitro uptake studies in 9L cells; assay type: cell-based; details: for uptake in 9L cells: result in words; for uptake relative to that of FET: 9L glioma cells, 5-120 min incubation at 37 °C
# Procedure, shortened: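 9L gliosarcoma cells were grown in DMEM with 10 % FBS (37 °C, 5 % CO2) and plated at 2.0 × 10^5 cells/well 24 h ahead. Cells were washed with warm PBS containing Ca2+/Mg2+, then given radiolabeled test compound in PBS (~500,000 cpm/mL/well) at 37 °C for 5, 30, 60 or 120 min. They were washed with ice-cold PBS, lysed in 0.1N NaOH and gamma-counted. Uptake was normalised to protein (modified Lowry) as %uptake/100 μg protein, in triplicate.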
# [3] = In vitro metabolism; assay type: in vitro ADME, rat; details: for half-life: Fisher 344, rat, fresh heparinized rat whole blood
# Procedure, shortened: (§1)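 Radiolabeled test compound (~3 MBq in 50 μL PBS) was added to 1.0 mL preheated blood or a PBS control at 37 °C. Rat blood was freshly drawn from anesthetized Fisher 344 rats into heparin (100 unit/mL); heparinized human blood had been stored at −70 °C. Aliquots taken at 5–120 min were deproteinized with 1 % picric acid and centrifuged. Supernatant was analysed by C-18 radio-HPLC. Percent intact compound versus time was fitted to first-order kinetics.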
# [4] = In vivo metabolism studies of FET prodrugs in Fisher 344 rats; details: blood drawn 5 min after intravenous injection
# Procedure, shortened: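 Fisher 344 rats received ~37 MBq radiolabeled test compound intravenously. Blood was drawn from the heart 5 min post-injection. 50 μL aliquots were deproteinized with 1 % picric acid and centrifuged at 12,000g. Supernatant was run on C-18 HPLC (CH3CN/0.1 % formic acid), and fractions were gamma-counted. Parent and radio-metabolites were identified by retention time.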
# [5] = In vitro metabolism; assay type: in vitro ADME, human
# Procedure, shortened: as §1
# [6] = system: 9L tumors; experiment: In vivo biodistribution in Fisher rats with 9L glioma tumors; design: species or system Fischer 344 rats; details: for Tissue distribution Tumor: 9L tumor; for tumor uptake kinetics and retention: biodistribution 30 to 60 min, result in words; for Tumor/Blood / Tumor/Brain / Tumor/Muscle: ratio; for time to maximum uptake in the tumors: biodistribution, 9L tumors
# [7] = 30 min after intravenous injection
# [8] = 60 min after intravenous injection
# [9] = 30 min after intravenous injection, listed as FET-Ala([^18F]3)
smiles,measurement,setting,value
"CC(=O)N[C@@H](Cc1ccc(OCC[18F])cc1)C(=O)O [AcFET ([^18F]4), N-acetyl O-(2-[^18F]fluoroethyl)-L-tyrosine]",maximum tumor-to-muscle ratio,[1],< 5
same,time to maximum tumor uptake,[1],60 min
same,tumor uptake kinetics and retention,[1],slower kinetics
same,uptake in 9L cells,[2],negligible uptake
same,uptake relative to that of FET,[2],less than 1%
same,half-life,[3],77.5 min
same,metabolized to FET,[4],66%
same,stability in human blood,"[5]; human blood, 37 °C",completely stable
same,Tissue distribution Tumor,[6]; [7],0.61 ± 0.13 % ID/g
same,Tissue distribution Tumor,[6]; [8],0.85 ± 0.09 % ID/g
same,Tissue distribution Blood,[6]; [7],0.69 ± 0.03 % ID/g
same,Tissue distribution Bone,[6]; [7],0.32 ± 0.01 % ID/g
same,Tissue distribution Brain,[6]; [7],0.26 ± 0.01 % ID/g
same,Tissue distribution Heart,[6]; [7],0.60 ± 0.03 % ID/g
same,Tissue distribution Kidney,[6]; [7],0.70 ± 0.07 % ID/g
same,Tissue distribution Liver,[6]; [7],0.64 ± 0.01 % ID/g
same,Tissue distribution Lung,[6]; [7],0.55 ± 0.04 % ID/g
same,Tissue distribution Muscle,[6]; [7],0.45 ± 0.02 % ID/g
same,Tissue distribution Pancreas,[6]; [7],2.54 ± 0.11 % ID/g
same,Tissue distribution Skin,[6]; [7],0.48 ± 0.01 % ID/g
same,Tissue distribution Spleen,[6]; [7],0.66 ± 0.02 % ID/g
same,Tissue distribution Blood,[6]; [8],0.62 ± 0.01 % ID/g
same,Tissue distribution Bone,[6]; [8],0.33 ± 0.01 % ID/g
same,Tissue distribution Brain,[6]; [8],0.36 ± 0.03 % ID/g
same,Tissue distribution Heart,[6]; [8],0.56 ± 0.02 % ID/g
same,Tissue distribution Kidney,[6]; [8],0.57 ± 0.05 % ID/g
same,Tissue distribution Liver,[6]; [8],0.56 ± 0.01 % ID/g
same,Tissue distribution Lung,[6]; [8],0.51 ± 0.01 % ID/g
same,Tissue distribution Muscle,[6]; [8],0.49 ± 0.01 % ID/g
same,Tissue distribution Pancreas,[6]; [8],2.23 ± 0.51 % ID/g
same,Tissue distribution Skin,[6]; [8],0.44 ± 0.01 % ID/g
same,Tissue distribution Spleen,[6]; [8],0.65 ± 0.06 % ID/g
same,tumor uptake kinetics and retention,[6],slower uptake kinetics
same,Tumor/Blood,[6]; [7],0.88 ± 0.19
same,Tumor/Brain,[6]; [7],2.35 ± 0.51
same,Tumor/Muscle,[6]; [7],1.36 ± 0.30
same,Tumor/Blood,[6]; [8],1.37 ± 0.15
same,Tumor/Brain,[6]; [8],2.36 ± 0.32
same,Tumor/Muscle,[6]; [8],1.73 ± 0.19
"O=C[C@H]([18F])[C@@H](O)[C@H](O)[C@H](O)CO [FDG, 2-[^18F]fluoro-2-deoxy-D-glucose, reference compound]",tumor uptake kinetics and retention,[1],continuously increasing tumor uptake
"N[C@@H](Cc1ccc(OCC[18F])cc1)C(=O)O [FET ([^18F]1), O-(2-[^18F]fluoroethyl)-L-tyrosine, reference compound]",maximum tumor-to-muscle ratio,[1],5
same,time to maximum tumor uptake,[1],≤ 20 min
same,tumor uptake kinetics and retention,[1],long retention
same,uptake in 9L cells,[2],high uptake
"C[C@H](NC(=O)[C@@H](N)Cc1ccc(OCC[18F])cc1)C(=O)O [FET-Ala ([^18F]3), O-(2-[^18F]fluoroethyl)-L-tyrosyl-L-alanine]",maximum tumor-to-muscle ratio,[1],5
same,time to maximum tumor uptake,[1],≤ 20 min
same,tumor uptake kinetics and retention,[1],long retention
same,uptake in 9L cells,[2],negligible uptake
same,uptake relative to that of FET,[2],less than 1%
same,half-life,[3],5.8 min
same,metabolized to FET,[4],79%
same,half-life,"[5]; human, heparinized human whole blood",0.8 min
same,Tissue distribution Tumor,[6]; [7],1.18 ± 0.10 % ID/g
same,Tissue distribution Tumor,[6]; [8],1.10 ± 0.29 % ID/g
same,Tissue distribution Blood,[6]; [7],0.72 ± 0.03 % ID/g
same,Tissue distribution Bone,[6]; [7],0.41 ± 0.03 % ID/g
same,Tissue distribution Brain,[6]; [7],0.31 ± 0.01 % ID/g
same,Tissue distribution Heart,[6]; [7],0.67 ± 0.03 % ID/g
same,Tissue distribution Kidney,[6]; [7],0.58 ± 0.02 % ID/g
same,Tissue distribution Liver,[6]; [7],0.66 ± 0.02 % ID/g
same,Tissue distribution Lung,[6]; [7],0.62 ± 0.02 % ID/g
same,Tissue distribution Muscle,[6]; [7],0.54 ± 0.01 % ID/g
same,Tissue distribution Pancreas,[6]; [7],3.06 ± 0.38 % ID/g
same,Tissue distribution Skin,[6]; [7],0.69 ± 0.20 % ID/g
same,Tissue distribution Spleen,[6]; [7],0.74 ± 0.06 % ID/g
same,Tissue distribution Blood,[6]; [8],0.72 ± 0.03 % ID/g
same,Tissue distribution Bone,[6]; [8],0.46 ± 0.03 % ID/g
same,Tissue distribution Brain,[6]; [8],0.38 ± 0.02 % ID/g
same,Tissue distribution Heart,[6]; [8],0.66 ± 0.03 % ID/g
same,Tissue distribution Kidney,[6]; [8],0.57 ± 0.02 % ID/g
same,Tissue distribution Liver,[6]; [8],0.65 ± 0.02 % ID/g
same,Tissue distribution Lung,[6]; [8],0.61 ± 0.03 % ID/g
same,Tissue distribution Muscle,[6]; [8],0.60 ± 0.03 % ID/g
same,Tissue distribution Pancreas,[6]; [8],3.52 ± 0.26 % ID/g
same,Tissue distribution Skin,[6]; [8],0.73 ± 0.16 % ID/g
same,Tissue distribution Spleen,[6]; [8],0.71 ± 0.03 % ID/g
same,tumor uptake kinetics and retention,[6],long retention
same,time to maximum uptake in the tumors,[6],≤ 30 min
same,Tumor/Blood,[6]; [7],1.6
same,Tumor/Brain,[6]; [7],3.8
same,Tumor/Muscle,[6]; [7],2.2
same,Tumor/Blood,[6]; [9],1.64 ± 0.15
same,Tumor/Brain,[6]; [9],3.81 ± 0.35
same,Tumor/Muscle,[6]; [9],2.18 ± 0.19
same,Tumor/Blood,[6]; [8],1.53 ± 0.41
same,Tumor/Brain,[6]; [8],2.89 ± 0.78
same,Tumor/Muscle,[6]; [8],1.83 ± 0.49
"N[C@@H](Cc1ccc(OCC[18F])cc1)C(=O)NCC(=O)O [FET-Gly ([^18F]2), O-(2-[^18F]fluoroethyl)-L-tyrosyl-L-glycine]",maximum tumor-to-muscle ratio,[1],5
same,time to maximum tumor uptake,[1],≤ 20 min
same,tumor uptake kinetics and retention,[1],washout
same,uptake in 9L cells,[2],negligible uptake
same,uptake relative to that of FET,[2],less than 1%
same,t1/2 Rat blood,"[3]; hydrolysis to FET in rat blood at 37 °C, average of two experiments",17.3 min
same,metabolized to FET,[4],72%
same,t1/2 Human blood,"[5]; hydrolysis to FET in human blood at 37 °C, average of two experiments",22.7 min
same,Tissue distribution Tumor,[6]; [7],0.81 ± 0.30 % ID/g
same,Tissue distribution Tumor,[6]; [8],0.56 ± 0.33 % ID/g
same,Tissue distribution Blood,[6]; [7],0.72 ± 0.02 % ID/g
same,Tissue distribution Bone,[6]; [7],0.41 ± 0.01 % ID/g
same,Tissue distribution Brain,[6]; [7],0.33 ± 0.02 % ID/g
same,Tissue distribution Heart,[6]; [7],0.67 ± 0.03 % ID/g
same,Tissue distribution Kidney,[6]; [7],0.57 ± 0.01 % ID/g
same,Tissue distribution Liver,[6]; [7],0.67 ± 0.02 % ID/g
same,Tissue distribution Lung,[6]; [7],0.59 ± 0.01 % ID/g
same,Tissue distribution Muscle,[6]; [7],0.52 ± 0.04 % ID/g
same,Tissue distribution Pancreas,[6]; [7],2.74 ± 0.39 % ID/g
same,Tissue distribution Skin,[6]; [7],0.44 ± 0.03 % ID/g
same,Tissue distribution Spleen,[6]; [7],0.76 ± 0.05 % ID/g
same,Tissue distribution Blood,[6]; [8],0.74 ± 0.06 % ID/g
same,Tissue distribution Bone,[6]; [8],0.45 ± 0.04 % ID/g
same,Tissue distribution Brain,[6]; [8],0.47 ± 0.06 % ID/g
same,Tissue distribution Heart,[6]; [8],0.68 ± 0.05 % ID/g
same,Tissue distribution Kidney,[6]; [8],0.57 ± 0.05 % ID/g
same,Tissue distribution Liver,[6]; [8],0.66 ± 0.05 % ID/g
same,Tissue distribution Lung,[6]; [8],0.62 ± 0.06 % ID/g
same,Tissue distribution Muscle,[6]; [8],0.67 ± 0.06 % ID/g
same,Tissue distribution Pancreas,[6]; [8],2.92 ± 0.44 % ID/g
same,Tissue distribution Skin,[6]; [8],0.46 ± 0.01 % ID/g
same,Tissue distribution Spleen,[6]; [8],0.80 ± 0.12 % ID/g
same,washout from 9L tumors,[6]; at 60 min (from 30 min),31%
same,time to maximum uptake in the tumors,[6],≤ 30 min
same,Tumor/Blood,[6]; [7],1.13 ± 0.42
same,Tumor/Brain,[6]; [7],2.45 ± 0.92
same,Tumor/Muscle,[6]; [7],1.56 ± 0.59
same,Tumor/Blood,[6]; [8],0.76 ± 0.45
same,Tumor/Brain,[6]; [8],1.19 ± 0.72
same,Tumor/Muscle,[6]; [8],0.84 ± 0.50
